# Activity calls are given as the source filed them. No cut-off for these calls is given here.
# Experiments:
# [1] = Photocytotoxicity against human NCTC 2544 cells treated 30 mins before 3.75 J/cm'2 UVA irradiation measured after 72 hrs by MTT assay; format: functional, cell-based; details: NCTC-2544, light or radiation study
# Jurkat [2] = assay: Photocytotoxicity against human JURKAT cells treated 30 mins before 3.75 J/cm'2 UVA irradiation measured after 72 hrs by MTT assay; format: functional, cell-based; details: light or radiation study
# Jurkat [3] = assay: Photocytotoxicity against human JURKAT cells treated 30 mins before 2.5 J/cm'2 UVA irradiation measured after 72 hrs by MTT assay; format: functional, cell-based; details: light or radiation study
# [4] = Photocytotoxicity against human NCTC 2544 cells treated 30 mins before 2.5 J/cm'2 UVA irradiation measured after 72 hrs by MTT assay; format: functional, cell-based; details: NCTC-2544, light or radiation study
# LoVo [5] = assay: Photocytotoxicity against human LoVo cells treated 30 mins before 3.75 J/cm'2 UVA irradiation measured after 72 hrs by MTT assay; format: functional, cell-based; details: light or radiation study
# HT-1080 [6] = assay: Photocytotoxicity against human HT1080 cells treated 30 mins before 3.75 J/cm'2 UVA irradiation measured after 72 hrs by MTT assay; format: functional, cell-based; details: HT-1080, light or radiation study
# LoVo [7] = assay: Photocytotoxicity against human LoVo cells treated 30 mins before 2.5 J/cm'2 UVA irradiation measured after 72 hrs by MTT assay; format: functional, cell-based; details: light or radiation study
# HL-60 [8] = assay: Photocytotoxicity against human HL-60 cells treated 30 mins before 3.75 J/cm'2 UVA irradiation measured after 72 hrs by MTT assay; format: functional, cell-based; details: HL-60, light or radiation study
# HT-1080 [9] = assay: Photocytotoxicity against human HT1080 cells treated 30 mins before 2.5 J/cm'2 UVA irradiation measured after 72 hrs by MTT assay; format: functional, cell-based; details: HT-1080, light or radiation study
# HL-60 [10] = assay: Photocytotoxicity against human HL-60 cells treated 30 mins before 2.5 J/cm'2 UVA irradiation measured after 72 hrs by MTT assay; format: functional, cell-based; details: HL-60, light or radiation study
# LoVo [11] = assay: Photocytotoxicity against human LoVo cells at 1.25 uM treated 30 mins before 2.5 J/cm'2 UVA irradiation measured after 72 hrs by MTT assay in presence of sodium azide; format: functional, cell-based
# Method in brief: (§1)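 LoVo cells were seeded at 5×10³ per well in Ham's F12/10% FCS. Drug 1.25 μM was given with an additive: BHA 10⁻⁵ M, DMTU 1 mM, GSH 1 mM or NaN₃ 10 mM. After 30 min in HBSS at 37 °C, cells received UVA 2.5 J cm⁻², and MTT viability was read 72 h later.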
# Erythrocyte = assay: Induction of protein photodamage of human erythrocyte ghost plasmatic membrane assessed as disappearance of the spectrin subunit bands at 10 uM treated 30 mins before 2.5 J/cm'2 UVA irradiation by electrophoresis; format: cell-based
# Method in brief: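 Erythrocyte ghost membranes (1.0 mg/ml protein) were irradiated with drug at increasing UVA doses.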
# Escherichia coli [12] = assay: Induction of DNA photodamage of Escherichia coli pBR322 exposed to 3.5 J/cm'2 UVA irradiation in presence of reduced glutathione
# Method in brief: (§2)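 pBR322 supercoiled plasmid (100 ng) in 10 mM phosphate buffer pH 7.2 irradiated with UVA (365 nm, 4.0 mW cm⁻²; 3.5 J cm⁻²) at [DNA]/[drug] ratios 1, 2 and 4. Aliquots were then incubated at 37 °C with Fpg or Endo III. Scavenger runs used drug ratio 1 with mannitol 10 mM, GSH 1 mM or NaN₃ 10 mM. Samples were run on 1% agarose in TAE, 70 V, 4 h. Read-out was % form II by densitometry, mean ± SEM of three independent experiments.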
# Escherichia coli [13] = assay: Induction of DNA photodamage of Escherichia coli pBR322 exposed to 3.5 J/cm'2 UVA irradiation in presence of endonuclease 3; method in brief: as §2
# Jurkat [14] = assay: Induction of apoptosis in human JURKAT cells assessed as lysosomal damage treated 30 mins before 2.5 J/cm'2 UVA irradiation measured after 24 hrs by flow cytometry; format: functional, cell-based
# Method in brief: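 Jurkat cells were irradiated (2.5 J cm⁻²) with drug at several concentrations. At 24 h cells were stained with acridine orange 5 μg/mL for 15 min at 37 °C, washed, and analysed by flow cytometry (ex 488, em 546 nm).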
# Jurkat [15] = assay: Induction of apoptosis in human JURKAT cells assessed as increase in reactive oxygen species release treated 30 mins before 2.5 J/cm'2 UVA irradiation measured after 24 hrs by DCFDA staining; format: functional, cell-based
# Method in brief: (§3)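 Jurkat cells were irradiated (UVA 2.5 J cm⁻²) with drug at several concentrations. At 24 h they were resuspended in HBSS with hydroethidine 0.1 μM, DCFDA 2.5 μM or NAO 5.0 μM for 30 min at 37 °C. Flow cytometry used ex 488 nm, em 585 nm (HE) or 530 nm (DCFDA, NAO). Values are means ± SEM, n=3.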
# Jurkat [16] = assay: Induction of apoptosis in human JURKAT cells assessed as increase in reactive oxygen species release treated 30 mins before 2.5 J/cm'2 UVA irradiation measured after 24 hrs by hydroethidine staining; format: functional, cell-based; method in brief: as §3
# Jurkat [17] = assay: Induction of apoptosis in human JURKAT cells assessed as reduction in mitochondrial membrane potential at 5 uM treated 30 mins before 2.5 J/cm'2 UVA irradiation measured after 24 hrs by flow cytometry; format: functional, cell-based
# Method in brief: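 Jurkat cells were treated with drug at 5 μM and UVA 2.5 J cm⁻², then sampled at different times after irradiation. Cells were resuspended in HBSS with JC-1 2.5 μM for 10 min at 37 °C, then analysed by flow cytometry. Values are mean ± SEM of three experiments.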
# LoVo [18] = assay: Photocytotoxicity against human LoVo cells at 1.25 uM treated 30 mins before 2.5 J/cm'2 UVA irradiation measured after 72 hrs by MTT assay in presence of 2,6-di-t-butylhydroxyanisole; format: functional, cell-based; method in brief: as §1
# Escherichia coli [19] = assay: Induction of DNA photodamage of Escherichia coli pBR322 exposed to 3.5 J/cm'2 UVA irradiation in presence of formamidopyrimidine DNA glycosylase; method in brief: as §2
# Escherichia coli [20] = assay: Induction of DNA photodamage of Escherichia coli pBR322 exposed to 3.5 J/cm'2 UVA irradiation in presence of mannitol; method in brief: as §2
# Jurkat [21] = assay: Induction of apoptosis in human JURKAT cells homogenate assessed as lipid peroxidation treated 30 mins before 2.5 J/cm'2 UVA irradiation measured after 24 hrs by thiobarbituric acid assay; format: functional, cell-based
# Method in brief: (§4)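 Cells were grown 2 days to confluence, then irradiated in HBSS with drug 10 μM at varied UVA doses. At 24 h, the TBA test was run on supernatant and on cell homogenates. Malonaldehyde was quantified against a 1,1,3,3-tetraethoxypropane standard and expressed as nmol TBARS per total protein.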
# Escherichia coli [22] = assay: Induction of DNA photodamage of Escherichia coli pBR322 exposed to 3.5 J/cm'2 UVA irradiation; method in brief: as §2
# Jurkat [23] = assay: Induction of apoptosis in human JURKAT cells supernatant assessed as lipid peroxidation treated 30 mins before 2.5 J/cm'2 UVA irradiation measured after 24 hrs by thiobarbituric acid assay; format: functional, cell-based; method in brief: as §4
# LoVo [24] = assay: Photocytotoxicity against human LoVo cells at 1.25 uM treated 30 mins before 2.5 J/cm'2 UVA irradiation measured after 72 hrs by MTT assay in presence of N-N'-dimethylthiourea; format: functional, cell-based; method in brief: as §1
# Jurkat [25] = assay: Induction of apoptosis in human JURKAT cells assessed as increase in cardiolipin oxidation treated 30 mins before 2.5 J/cm'2 UVA irradiation measured after 24 hrs by N-nonyl acridine orange staining; format: functional, cell-based; method in brief: as §3
# Jurkat [26] = assay: Induction of apoptosis in human JURKAT cells assessed as caspase 3 activation treated 30 mins before 2.5 J/cm'2 UVA irradiation measured after 24 hrs by colorimetric assay
# Jurkat [27] = assay: Induction of apoptosis in human JURKAT cells assessed as decrease in intracellular GSH levels treated 30 mins before 2.5 J/cm'2 UVA irradiation measured after 24 hrs by flow cytometry; format: functional, cell-based
# Method in brief: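 Jurkat cells were irradiated (2.5 J cm⁻²) with drug at several concentrations. At 24 h cells were harvested and incubated with monobromobimane 50 μM for 10 min at 37 °C. GS-mBBr was measured by flow cytometry (ex 354, em 450). Values are mean ± SEM, n=3.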
# Nucleic Acid [28] = assay: Induction of DNA photodamage of salmon testes DNA assessed as DNA intercalation by circular dichroism; format: nucleic-acid assay; details: Salmonidae
# Method in brief: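 Circular dichroism of salmon testes DNA (2 μM) with ligand at ligand/DNA ratios 0.02 and 0.04 in phosphate buffer. Spectra are the average of 4 scans.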
# Escherichia coli [29] = assay: Induction of DNA photodamage of Escherichia coli pBR322 exposed to 3.5 J/cm'2 UVA irradiation in presence of sodium azide; method in brief: as §2
# LoVo [30] = assay: Photocytotoxicity against human LoVo cells at 1.25 uM treated 30 mins before 2.5 J/cm'2 UVA irradiation measured after 72 hrs by MTT assay in presence of reduced glutathione; format: functional, cell-based; method in brief: as §1
# Nucleic Acid [31] = assay: Induction of DNA photodamage of salmon testes DNA assessed as DNA intercalation by linear dichroism; format: nucleic-acid assay; details: Salmonidae
# Method in brief: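 Linear dichroism in a flow cell with salmon testes DNA at 2.27 mM in phosphate buffer, ligand/DNA r = 0, 0.02 and 0.04. Absorbance spectra were recorded alongside.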
# Jurkat [32] = assay: Induction of apoptosis in human JURKAT cells assessed as annexin V positive cells treated 30 mins before 2.5 J/cm'2 UVA irradiation measured after 24 hrs by flow cytometry; format: functional, cell-based
# Method in brief: (§5)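 Jurkat cells were exposed to drug in HBSS pH 7.2 (from DMSO stock) for 30 min at 37 °C, then given UVA 2.5 J cm⁻² (365 nm) at several concentrations. After 24 h, cells were stained with Annexin V-FITC plus propidium iodide and analysed by flow cytometry (ex 488 nm; em 525 nm FITC, 560–680 nm PI).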
# Jurkat [33] = assay: Induction of necrosis in human JURKAT cell sat 5.0 uM treated 30 mins before 2.5 J/cm'2 UVA irradiation measured after 24 hrs; format: functional; method in brief: as §5
structure (smiles),measurement,setting,value
Cc1cc2c(n1S(=O)(=O)c1ccccc1)CCc1ccc(=O)sc1-2,IC50,[1],> 20 µM
same,IC50,Jurkat [2],5 µM
same,IC50,Jurkat [3],7.3 µM
same,IC50,[4],> 20 µM
same,IC50,LoVo [5],> 20 µM
same,IC50,HT-1080 [6],> 20 µM
same,IC50,LoVo [7],> 20 µM
same,IC50,HL-60 [8],> 10 µM
same,IC50,HT-1080 [9],> 20 µM
same,IC50,HL-60 [10],> 10 µM
Cc1cc2c(n1C)CCc1ccc(=O)sc1-2,IC50,[1],> 20 µM
same,IC50,Jurkat [2],> 10 µM
same,IC50,Jurkat [3],> 10 µM
same,IC50,[4],> 20 µM
same,IC50,LoVo [5],> 20 µM
same,IC50,HT-1080 [6],> 20 µM
same,IC50,LoVo [7],> 20 µM
same,IC50,HL-60 [8],> 10 µM
same,IC50,HT-1080 [9],> 20 µM
same,IC50,HL-60 [10],> 10 µM
Cc1cc2c(n1-c1ccccc1)CCc1ccc(=O)sc1-2,IC50,[1],> 20 µM
same,IC50,Jurkat [2],3.5 µM
same,IC50,Jurkat [3],4.2 µM
same,IC50,[4],> 20 µM
same,IC50,LoVo [5],12.3 µM
same,IC50,HT-1080 [6],10.5 µM
same,IC50,LoVo [7],> 20 µM
same,IC50,HL-60 [8],2.7 µM
same,IC50,HT-1080 [9],11 µM
same,IC50,HL-60 [10],6.2 µM
COc1c2occc2cc2ccc(=O)oc12 [METHOXSALEN],IC50,[1],0.9 µM
same,IC50,Jurkat [3],1.2 µM
same,IC50,[4],5.5 µM
same,IC50,HT-1080 [6],1.9 µM
Cc1cc2c3sc(=O)ccc3ccc2n1C,Activity,LoVo [11],Active
same,Activity,Erythrocyte,Active
same,Activity,Escherichia coli [12],inactive
same,IC50,[1],1.6 µM
same,IC50,Jurkat [2],0.2 µM
same,Activity,Escherichia coli [13],Active
same,Activity,Jurkat [14],Active
same,Activity,Jurkat [15],Active
same,IC50,Jurkat [3],0.5 µM
same,Activity,Jurkat [16],Active
same,IC50,[4],2.1 µM
same,Activity,Jurkat [17],Active
same,IC50,HT-1080 [6],0.6 µM
same,Activity,LoVo [18],inactive
same,Activity,Escherichia coli [19],Active
same,Activity,Escherichia coli [20],inactive
same,Activity,Jurkat [21],Active
same,Activity,Escherichia coli [22],inactive
same,Activity,Jurkat [23],Active
same,Activity,LoVo [24],inactive
same,Activity,Jurkat [25],Active
same,Activity,Jurkat [26],Active
same,IC50,HT-1080 [9],0.9 µM
same,Activity,Jurkat [27],Dose-dependent effect
same,Activity,Nucleic Acid [28],inactive
same,Activity,Escherichia coli [29],inactive
same,Activity,LoVo [30],inactive
same,Activity,Nucleic Acid [31],inactive
same,Activity,Jurkat [32],Dose-dependent effect
same,Activity,Jurkat [33],2%
Cc1cc2c(n1Cc1ccccc1)CCc1ccc(=O)sc1-2,IC50,[1],> 20 µM
same,IC50,Jurkat [2],2.2 µM
same,IC50,Jurkat [3],4 µM
same,IC50,[4],> 20 µM
same,IC50,HT-1080 [6],9.8 µM
same,IC50,LoVo [7],> 20 µM
same,IC50,HT-1080 [9],11.2 µM
same,IC50,HL-60 [10],4 µM
Cc1cc2c3sc(=O)ccc3ccc2n1-c1ccccc1,IC50,[1],14.8 µM
same,IC50,Jurkat [2],3.5 µM
same,IC50,Jurkat [3],2.5 µM
same,IC50,[4],17 µM
same,IC50,LoVo [5],4.2 µM
same,IC50,HT-1080 [6],2 µM
same,IC50,LoVo [7],5.1 µM
same,IC50,HL-60 [8],1.3 µM
same,IC50,HT-1080 [9],5.4 µM
same,IC50,HL-60 [10],2.6 µM
O=c1ccc2ccc3occc3c2o1 [ANGELICIN],IC50,[1],1.5 µM
same,IC50,Jurkat [3],0.9 µM
same,IC50,[4],4.2 µM
